High-throughput results from PubChem.
Shown is part of a subset that was picked to be rich in hits.
KDM4C inh – inhibitors of human demethylase GASC-1 KDM4C; inhibition, % at 12.5 µM; Q9H3R0; 96,000 tested, 0.15% active; GST-KDM4C 2-372, H3K9me3 peptide, LANCE TR-FRET; AID 720574;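 active = mean replicate inhibition above about 25%, with at least 55% of replicates also reaching it, limit read from the data, passing the limit was not always enough; inconclusive = only one of those two conditions met; inactive = neither condition met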
Target sequence (Q9H3R0 2-372 limits assumed): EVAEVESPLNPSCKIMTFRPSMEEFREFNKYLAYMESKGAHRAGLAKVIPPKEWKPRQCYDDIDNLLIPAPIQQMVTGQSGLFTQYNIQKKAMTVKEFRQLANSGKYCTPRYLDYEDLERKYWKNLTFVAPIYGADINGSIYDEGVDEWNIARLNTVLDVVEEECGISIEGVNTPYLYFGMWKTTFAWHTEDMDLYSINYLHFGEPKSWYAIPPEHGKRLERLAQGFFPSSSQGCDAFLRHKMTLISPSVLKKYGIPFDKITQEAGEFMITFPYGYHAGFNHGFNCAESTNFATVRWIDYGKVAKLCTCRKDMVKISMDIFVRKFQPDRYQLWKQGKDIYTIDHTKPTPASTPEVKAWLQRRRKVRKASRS
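Compound: one test concentration per compound; Material: GST-GASC-1 enzyme fragment 2-372; Amount: GASC-1 enzyme at 10 nM final in reaction; Also added: H3K9me3 peptide substrate, Fe(II), 2-oxoglutarate; Technique: LANCE TR-FRET; Times: 30 min demethylation and 1 h detection at room temperature.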
T cruzi growth-1 – blocks T. cruzi growth in NIH3T3 culture. T. cruzi beta-gal in NIH3T3, GalScreen luminescence, 90 h. inhibition, % at 8.34 µM. 77,000 tested, 5.9% active. AID 624255;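 active = mean inhibition above about 93%, with at least 55% of replicates each passing it, limit read from the data, passing the limit was not always enough; inconclusive = only one of those two conditions holds; inactive = neither condition holds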
IDH1 mut inh – IDH1 R132H (human) inhibition. O75874. IDH1 R132H reductase, diaphorase/resazurin fluorescence, 60 min. inhibition, % at 10 µM. 70,000 tested, 0.18% active. AID 624101; in the data active = inhibition above about 34%; inconclusive = no clear call, values can overlap the other calls; inactive = below about 11%;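 note: 0% = DMSO and 100% = no enzyme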
Target sequence (O75874 whole entry R132H): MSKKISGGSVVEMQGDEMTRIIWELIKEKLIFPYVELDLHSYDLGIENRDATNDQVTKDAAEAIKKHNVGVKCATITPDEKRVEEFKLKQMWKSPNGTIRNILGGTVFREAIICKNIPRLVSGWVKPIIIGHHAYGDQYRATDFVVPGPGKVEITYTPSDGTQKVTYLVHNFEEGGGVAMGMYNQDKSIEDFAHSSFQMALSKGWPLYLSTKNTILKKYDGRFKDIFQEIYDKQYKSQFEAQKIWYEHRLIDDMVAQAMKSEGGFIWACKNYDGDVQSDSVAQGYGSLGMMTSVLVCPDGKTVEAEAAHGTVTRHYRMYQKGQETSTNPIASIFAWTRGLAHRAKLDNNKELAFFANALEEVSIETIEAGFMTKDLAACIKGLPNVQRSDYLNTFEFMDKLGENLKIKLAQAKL
T cruzi growth-2 – Trypanosoma cruzi proliferation inhibition | shares compounds with T cruzi growth-1 | T. cruzi beta-gal in NIH3T3, GalScreen luminescence, 90 h | inhibition, % at 8.35 µM | 5,600 tested, 72% active | AID 651739;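 active = mean replicate inhibition above about 95% and at least 55% of replicates individually reaching it, limit read from the data; inconclusive = only one of the two criteria is met; inactive = neither criterion is met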
T cruzi growth-3 – Trypanosoma cruzi proliferation inhibition. shares compounds with T cruzi growth-1. T. cruzi beta-gal in NIH3T3, GalScreen luminescence, 90 h. inhibition, % at 2.09 µM. 5,600 tested, 21% active. AID 651740;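 active = mean inhibition above about 95%, with at least 55% of replicates also reaching it, limit read from the data; inconclusive = meets just one of the two conditions; inactive = meets neither condition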;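 note: plate controls were neutral control median for no effect and positive control median for full effect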
3T3 cytotox – cytotoxicity in mouse NIH/3T3 fibroblasts. NIH/3T3 viability, CellTiter-Glo ATP luminescence, 90 h. cytotoxicity (signal decrease), % at 8.35 µM. 5,600 tested, 14% active. shares compounds with T cruzi growth-1;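 active = mean signal decrease across replicates above about 35% based on untreated-well scatter, with enough replicates individually passing, limit read from the data; inconclusive = no rule stated though some were filed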;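 note: 0% = median of neutral control wells and 100% = median of positive control wells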
3T3 cytotox 2 – NIH/3T3 (mouse) viability loss; shares compounds with T cruzi growth-1; NIH/3T3 viability, CellTiter-Glo ATP luminescence, 90 h; inhibition, % at 24.9 µM; 5,600 tested, 56% active; AID 651744;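 active = mean loss of cell viability signal at or above a set limit, and enough replicates individually reaching it; inconclusive = meets only the mean limit or only the replicate share; inactive = meets neither condition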;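 note: 0% = median of neutral control wells and 100% = median of positive control wells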
An asterisk follows results filed as active; ? = inconclusive; nt = no result shown.

SMILES	KDM4C inh	T cruzi growth-1	IDH1 mut inh	T cruzi growth-2	T cruzi growth-3	3T3 cytotox	3T3 cytotox 2
COc1ccc(NC(=O)Nc2ccc3c(c2)C(=O)N([C@@H](C)CO)C[C@@H](C)[C@@H](CN(C)S(=O)(=O)c2ccc(OC)cc2)OCCCC[C@@H](C)O3)cc1	0.0	83.6	nt	nt	nt	nt	nt
COc1cc(C(=O)Nc2cc(-c3nc4ncccc4o3)ccc2C)ccc1OCc1ccc(Cl)cc1	nt	nt	2.8	nt	nt	nt	nt
N#Cc1c(C(F)(F)F)cc(-c2cccs2)nc1SCC(O)CN1CCSCC1 (stereo not given)	nt	nt	0.0	nt	nt	nt	nt
CCCC#Cc1ccc([C@H]2[C@@H](CO)N(C(=O)C3CCCC3)[C@H]2C#N)cc1	-3.2	104.6*	nt	115.9*	10.9	-3.9	27.7*
Cc1ccccc1-c1ccc([C@@H]2[C@H](CO)N3CCCCN(C(=O)c4cccnc4)C[C@@H]23)cc1	-0.5	71.0	nt	nt	nt	nt	nt
COc1ccc(S(=O)(=O)N(C)C[C@H]2OCCCC[C@@H](C)Oc3ccc(NC(=O)C4CCCCC4)cc3C(=O)N([C@H](C)CO)C[C@@H]2C)cc1	-0.9	36.7	nt	nt	nt	nt	nt
C[C@H](CO)N1C[C@H](C)[C@@H](CN(C)S(=O)(=O)c2ccccc2)OCCCC[C@H](C)Oc2ccc(NC(=O)Nc3ccccc3)cc2C1=O	0.3	59.3	0.4	nt	nt	nt	nt
O=C(C1CCOCC1)N1CC[C@@H]2[C@H](CO)Nc3ccc(-c4ccc(F)cc4)cc3[C@@H]21	3.1	?	nt	109.6*	63.9	-12.1	12.5
C[C@@H]1CCCCO[C@H](CN(C)C(=O)Nc2ccc(C(F)(F)F)cc2)[C@@H](C)CN([C@@H](C)CO)C(=O)c2cc(NC(=O)c3ccncc3)ccc2O1	-3.0	71.8	-0.1	nt	nt	nt	nt
C[C@@H]1CCCCO[C@H](CN(C)C(=O)Nc2ccccc2)[C@H](C)CN([C@@H](C)CO)C(=O)c2cc(NC(=O)Nc3ccccc3)ccc2O1	-0.1	74.8	2.8	nt	nt	nt	nt
C[C@H]1CN([C@@H](C)CO)S(=O)(=O)c2ccc(-c3ccncc3)cc2O[C@@H]1CN(C)S(=O)(=O)c1ccccc1F	-2.3	nt	-1.8	nt	nt	nt	nt
C[C@@H]1CCCCO[C@@H](CN(C)C(=O)Nc2ccc3c(c2)OCO3)[C@@H](C)CN([C@@H](C)CO)C(=O)c2cc(NC(=O)Nc3ccccc3)ccc2O1	1.0	64.5	nt	nt	nt	nt	nt
COc1ccc(S(=O)(=O)Nc2ccc3c(c2)C(=O)N([C@@H](C)CO)C[C@H](C)[C@@H](CN(C)C(=O)Nc2ccccc2)OCCCC[C@H](C)O3)cc1	0.5	10.3	nt	nt	nt	nt	nt
CC(C)NC(=O)N1CCCCN2[C@H](CO)[C@H](c3ccc(C#Cc4ccccc4)cc3)[C@@H]2C1	-1.1	114.7*	nt	108.9*	56.5	41.5*	62.2*
COc1ccccc1C#Cc1ccc([C@H]2[C@H](CO)N3CCCCN(S(C)(=O)=O)C[C@@H]23)cc1	-0.8	?	nt	105.9*	73.9	38.5*	69.8*
O=C(O)CN(CC(=O)O)S(=O)(=O)c1ccc(Cl)cc1	nt	nt	-0.2	nt	nt	nt	nt
Cc1c(/C=C2\SC(=Nc3ccccc3)N(C3CCCC3)C2=O)c2ccccc2n1CC(N)=O	nt	nt	-0.1	nt	nt	nt	nt
CCCC#Cc1ccc([C@@H]2[C@H](C#N)N(S(=O)(=O)c3cccc(F)c3)[C@H]2CO)cc1	-1.2	87.3	nt	nt	nt	nt	nt
CCCCC(CC)C(=O)Nc1cc(OC)ccc1OC (stereo not given)	nt	nt	-0.4	nt	nt	nt	nt
Cc1ccc(-c2noc(CN(C(=O)c3ccccc3-c3ccccc3)C(C)C)n2)cc1	nt	nt	-0.1	nt	nt	nt	nt
Cc1ccccc1-c1ccc2c(c1)O[C@H](CN(C)Cc1ccncc1)[C@@H](C)CN([C@@H](C)CO)S2(=O)=O	-0.6	96.8*	45.2*	99.2*	98.5*	40.8*	104.8*
C[C@@H]1CCCCO[C@@H](CN(C)Cc2ccc(Cl)c(Cl)c2)[C@@H](C)CN([C@H](C)CO)C(=O)c2cc(NC(=O)c3ccccc3)ccc2O1	-0.6	95.9*	0.4	113.7*	48.7	5.5	13.9
CCCNC(=O)N1[C@H](C#N)[C@H](c2ccc(C#Cc3ccc(F)cc3)cc2)[C@H]1CO	0.2	93.0	nt	nt	nt	nt	nt
O=C(C[C@@H]1CC[C@@H]2[C@H](COC[C@@H](O)CN2C(=O)Nc2ccc(Cl)c(Cl)c2)O1)NCc1ccc(Cl)cc1	-1.4	84.3	nt	nt	nt	nt	nt
C[C@H]1CN([C@@H](C)CO)S(=O)(=O)c2ccc(C#CC3CCCC3)cc2O[C@H]1CN(C)CC1CC1	-0.3	?	0.1	94.3	77.8	47.6*	104.4*
SMILES	KDM4C inh	T cruzi growth-1	IDH1 mut inh	T cruzi growth-2	T cruzi growth-3	3T3 cytotox	3T3 cytotox 2
N#Cc1ccccc1OCCCn1cnc2ccccc21	nt	nt	1.7	nt	nt	nt	nt
O=c1[nH]c(=O)n(Cc2c(Cl)cccc2Cl)cc1F	nt	nt	-0.5	nt	nt	nt	nt
C/C=C(\C)C(=O)O[C@@H]1c2c(ccc3ccc(=O)oc23)OC(C)(C)[C@@H]1OC(C)=O	nt	nt	1.2	nt	nt	nt	nt
CN(C)C(=O)c1cccc(-c2ccc([C@@H]3[C@H](CO)N4CCCCN(C(=O)C5CCC5)C[C@@H]34)cc2)c1	-0.7	104.4*	nt	80.7	41.6	-7.9	23.4
C[C@H]1CN([C@@H](C)CO)S(=O)(=O)c2ccc(C#CC3CCCC3)cc2O[C@@H]1CN(C)Cc1cccnc1	-0.5	97.9*	nt	100.9*	110.8*	-10.3	105.4*
COc1cccc(OC)c1C(=O)NC(=S)Nc1cccc(-c2nn3c(C)nnc3s2)c1	nt	nt	0.6	nt	nt	nt	nt
Cc1nn(C)c(C)c1CN(C)C(=O)c1cc2nc(-c3ccc(Cl)cc3)cc(C(F)(F)F)n2n1	nt	nt	2.1	nt	nt	nt	nt
C[C@H](NC(=O)[C@@H]1[C@@H](CO)[C@@H]2Cn3c(cccc3=O)[C@H]1N2Cc1ccncc1)c1ccccc1	0.6	17.4	nt	nt	nt	nt	nt
C[C@H](CO)N1C[C@H](C)[C@H](CN(C)Cc2ccc3c(c2)OCO3)OCCCC[C@H](C)Oc2ccc(NC(=O)Nc3ccccc3)cc2C1=O	-0.8	103.2*	1.4	106.3*	81.6	26.0	103.7*
O=C(CCCCCCC(=O)N/N=C/c1ccc(O)cc1)NO	nt	nt	-0.2	nt	nt	nt	nt
C[C@H](CO)N1C[C@H](C)[C@@H](CN(C)Cc2ccc(-c3ccccc3)cc2)Oc2ccc(NC(=O)C3CC3)cc2CC1=O	-2.4	104.7*	1.4	105.7*	76.6	10.0	104.6*
C[C@H]1CCCCO[C@@H](CN(C)C(=O)Nc2ccccc2)[C@@H](C)CN([C@@H](C)CO)C(=O)c2cc(N(C)C)ccc2O1	1.4	30.6	-2.8	nt	nt	nt	nt
COc1ccc(NC(=O)Nc2ccc3c(c2)CC(=O)N([C@@H](C)CO)C[C@H](C)[C@@H](CN(C)S(=O)(=O)c2c(C)noc2C)O3)cc1	-0.3	9.8	-11.7	nt	nt	nt	nt
Cc1ccc(S(=O)(=O)N(C)C[C@@H]2OCCCC[C@H](C)Oc3ccc(NS(=O)(=O)c4ccc(F)cc4)cc3C(=O)N([C@H](C)CO)C[C@H]2C)cc1	-1.2	107.0*	1.5	107.5*	90.5	0.8	55.1*
O=C(Nc1ccccc1F)N1C[C@@H]2[C@H](c3ccccc31)[C@H](CO)N2C(=O)C1CC1	-0.8	-15.9	nt	nt	nt	nt	nt
